Legend:
[1] = target: T1, Tyrosine-protein kinase JAK1 (Homo sapiens, UniProt P23458); assay: Inhibition of cytoplasmic recombinant human GST-tagged JAK1 (886 to 1154 residues) expressed in insect cells using FITC-C6-KKHTDDGYMPMSPGVA-NH as substrate after 10 mins by caliper assay
How it was run: (§1)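 Biochemical kinase inhibition IC50 measured at 5 mM ATP. Values are the geometric mean of at least two independent experiments.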

[2] = target: Tyrosine-protein kinase JAK2 (Homo sapiens, UniProt O60674); assay: Inhibition of recombinant human JAK2 (831 to 1132 residues) expressed in insect cells using 5FAM-GEEPLYWSFPAKKK-NH2 as substrate after 10 mins by caliper assay; how it was run: as §1
[3] = target: T1, Tyrosine-protein kinase JAK1; assay: Inhibition of JAK1 in human NCI-H1975 cells assessed as reduction in STAT3 phosphorylation after 1 hr by ELISA; assay type: cell-based
How it was run: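 Cellular mode-of-action assay in NCI-H1975 cells, read as inhibition of STAT3 phosphorylation. EC50 was derived.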

[4] = target: Non-receptor tyrosine-protein kinase TYK2 (Homo sapiens, UniProt P29597); assay: Inhibition of recombinant human N-terminal GST-tagged TYK2 (871 to 1187 residues) expressed in baculovirus expression system using 5FAM-GEEPLYWSFPAKKK-NH2 as substrate after 10 mins by caliper assay; how it was run: as §1
[5] = target: T2, Tyrosine-protein kinase JAK3 (Homo sapiens, UniProt P52333); assay: Inhibition of recombinant human JAK3 (781 to 1124 residues) expressed in insect cells using 5FAM-GEEPLYWSFPAKKK-NH2 as substrate after 10 mins by caliper assay; how it was run: as §1
T2 sequence (P52333 whole entry): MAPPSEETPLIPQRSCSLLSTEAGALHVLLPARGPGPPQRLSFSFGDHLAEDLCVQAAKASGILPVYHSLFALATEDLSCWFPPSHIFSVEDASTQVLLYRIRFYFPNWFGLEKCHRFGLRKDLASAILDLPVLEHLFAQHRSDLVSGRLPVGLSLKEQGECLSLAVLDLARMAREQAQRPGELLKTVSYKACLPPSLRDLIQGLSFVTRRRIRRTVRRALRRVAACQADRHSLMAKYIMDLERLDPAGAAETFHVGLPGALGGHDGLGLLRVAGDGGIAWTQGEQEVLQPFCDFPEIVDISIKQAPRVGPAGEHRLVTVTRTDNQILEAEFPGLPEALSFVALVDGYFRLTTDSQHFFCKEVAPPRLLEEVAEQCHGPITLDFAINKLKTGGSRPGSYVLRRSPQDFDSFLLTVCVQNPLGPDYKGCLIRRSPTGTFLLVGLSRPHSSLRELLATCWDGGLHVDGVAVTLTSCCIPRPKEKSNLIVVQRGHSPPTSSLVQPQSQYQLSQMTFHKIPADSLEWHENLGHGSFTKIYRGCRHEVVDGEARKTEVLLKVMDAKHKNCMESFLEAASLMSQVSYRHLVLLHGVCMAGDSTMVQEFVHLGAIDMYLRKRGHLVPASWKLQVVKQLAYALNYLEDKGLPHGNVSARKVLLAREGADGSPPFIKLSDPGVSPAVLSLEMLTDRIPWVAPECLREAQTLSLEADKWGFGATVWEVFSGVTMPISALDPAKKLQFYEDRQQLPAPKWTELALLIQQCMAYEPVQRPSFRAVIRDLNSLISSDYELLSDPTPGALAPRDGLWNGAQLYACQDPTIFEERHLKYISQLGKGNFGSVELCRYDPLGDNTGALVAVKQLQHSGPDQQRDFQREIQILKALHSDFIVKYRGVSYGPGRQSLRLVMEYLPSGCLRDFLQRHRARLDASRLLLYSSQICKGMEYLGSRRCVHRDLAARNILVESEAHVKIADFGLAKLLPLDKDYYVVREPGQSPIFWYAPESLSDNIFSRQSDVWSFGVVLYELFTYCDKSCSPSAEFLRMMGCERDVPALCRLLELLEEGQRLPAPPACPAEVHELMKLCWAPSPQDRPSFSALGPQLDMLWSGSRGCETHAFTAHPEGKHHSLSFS

[6] = Octanol-water partition coefficient, log D of the compound in sodium phosphate buffer at pH 7.4 after 5 hrs by shake-flask assay; assay type: physicochemical
[7] = organism: Homo sapiens; assay: Selectivity ratio of IC50 for recombinant human JAK2 (831 to 1132 residues) expressed in insect cell to IC50 for cytoplasmic recombinant human GST-tagged JAK1 (886 to 1154 residues) expressed in baculovirus
How it was run: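 Biochemical IC50s measured against JAK1 and JAK2 at 5 mM ATP. Each IC50 is the geometric mean of at least two independent experiments. The ratio is the JAK2 IC50 divided by the JAK1 IC50.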

[8] = Intrinsic clearance in human liver microsomes; assay type: ADME, microsome; conditions: read-out: CLH
[9] = test system: A549; assay: Antiproliferative activity against human A549 cells after 48 hrs by Alamar Blue based assay; assay type: functional; conditions: A549, 48 h
How it was run: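 Antiproliferation assay in A549 cells, reported as GI50.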

T1 sequence (P23458 whole entry, the tested form may be a part): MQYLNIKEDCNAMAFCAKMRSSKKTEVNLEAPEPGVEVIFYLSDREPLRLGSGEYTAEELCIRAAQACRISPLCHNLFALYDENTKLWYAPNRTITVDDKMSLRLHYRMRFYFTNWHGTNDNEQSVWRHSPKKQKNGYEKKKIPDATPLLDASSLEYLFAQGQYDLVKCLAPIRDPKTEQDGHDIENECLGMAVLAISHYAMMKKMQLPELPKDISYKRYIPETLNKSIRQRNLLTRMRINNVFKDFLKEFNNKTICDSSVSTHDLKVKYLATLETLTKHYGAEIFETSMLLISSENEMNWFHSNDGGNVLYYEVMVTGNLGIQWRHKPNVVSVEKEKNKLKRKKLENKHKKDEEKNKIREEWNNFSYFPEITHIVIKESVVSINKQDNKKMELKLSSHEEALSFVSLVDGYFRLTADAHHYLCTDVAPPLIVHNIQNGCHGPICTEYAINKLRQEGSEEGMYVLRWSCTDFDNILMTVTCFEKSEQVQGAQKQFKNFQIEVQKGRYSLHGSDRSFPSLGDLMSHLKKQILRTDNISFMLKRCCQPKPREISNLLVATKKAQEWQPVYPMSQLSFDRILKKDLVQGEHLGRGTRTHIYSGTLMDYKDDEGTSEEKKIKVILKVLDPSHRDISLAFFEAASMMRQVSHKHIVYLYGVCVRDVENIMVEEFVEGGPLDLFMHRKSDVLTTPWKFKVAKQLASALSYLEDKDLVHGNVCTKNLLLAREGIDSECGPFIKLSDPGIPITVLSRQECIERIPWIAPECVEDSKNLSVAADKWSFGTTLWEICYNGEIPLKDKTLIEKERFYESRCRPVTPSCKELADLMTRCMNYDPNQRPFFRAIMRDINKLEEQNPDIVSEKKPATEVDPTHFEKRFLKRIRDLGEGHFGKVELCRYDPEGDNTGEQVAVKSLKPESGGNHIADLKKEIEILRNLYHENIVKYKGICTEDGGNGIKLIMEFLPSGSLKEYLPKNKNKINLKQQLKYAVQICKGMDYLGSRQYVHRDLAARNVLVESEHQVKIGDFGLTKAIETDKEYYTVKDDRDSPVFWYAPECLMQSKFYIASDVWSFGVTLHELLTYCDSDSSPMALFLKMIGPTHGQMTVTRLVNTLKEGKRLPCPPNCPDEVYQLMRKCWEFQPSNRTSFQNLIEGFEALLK
Chain of Tyrosine-protein kinase JAK2 (O60674 whole entry, the tested form may be a part): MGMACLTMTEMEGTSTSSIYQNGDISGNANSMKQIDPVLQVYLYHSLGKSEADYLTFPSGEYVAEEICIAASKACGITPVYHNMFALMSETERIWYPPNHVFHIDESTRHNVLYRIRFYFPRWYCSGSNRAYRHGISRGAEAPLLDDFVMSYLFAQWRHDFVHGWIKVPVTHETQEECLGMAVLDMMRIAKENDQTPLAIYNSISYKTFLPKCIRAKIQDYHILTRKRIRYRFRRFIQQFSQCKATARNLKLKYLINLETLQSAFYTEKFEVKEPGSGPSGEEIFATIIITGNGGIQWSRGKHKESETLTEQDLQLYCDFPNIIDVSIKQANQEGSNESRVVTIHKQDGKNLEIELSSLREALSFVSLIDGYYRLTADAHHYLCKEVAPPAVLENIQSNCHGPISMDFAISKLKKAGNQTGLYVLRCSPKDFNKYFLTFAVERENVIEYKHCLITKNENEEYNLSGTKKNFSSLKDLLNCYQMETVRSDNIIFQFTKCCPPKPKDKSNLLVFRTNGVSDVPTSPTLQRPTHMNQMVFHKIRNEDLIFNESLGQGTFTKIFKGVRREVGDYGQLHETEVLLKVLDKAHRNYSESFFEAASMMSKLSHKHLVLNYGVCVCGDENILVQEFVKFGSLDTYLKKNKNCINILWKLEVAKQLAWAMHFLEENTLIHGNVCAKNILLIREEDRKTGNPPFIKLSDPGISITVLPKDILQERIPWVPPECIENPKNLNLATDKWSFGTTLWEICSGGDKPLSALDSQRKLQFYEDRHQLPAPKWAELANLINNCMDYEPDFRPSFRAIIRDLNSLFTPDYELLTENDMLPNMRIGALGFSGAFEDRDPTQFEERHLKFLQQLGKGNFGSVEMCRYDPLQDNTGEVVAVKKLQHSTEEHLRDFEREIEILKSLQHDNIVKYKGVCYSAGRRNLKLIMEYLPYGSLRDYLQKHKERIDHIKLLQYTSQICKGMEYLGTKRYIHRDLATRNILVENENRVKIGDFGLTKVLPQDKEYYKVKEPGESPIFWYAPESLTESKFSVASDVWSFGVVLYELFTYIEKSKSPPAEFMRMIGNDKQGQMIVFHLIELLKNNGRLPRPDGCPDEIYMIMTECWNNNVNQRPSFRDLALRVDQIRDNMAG
Chain of Non-receptor tyrosine-protein kinase TYK2 (P29597 whole entry, the tested form may be a part): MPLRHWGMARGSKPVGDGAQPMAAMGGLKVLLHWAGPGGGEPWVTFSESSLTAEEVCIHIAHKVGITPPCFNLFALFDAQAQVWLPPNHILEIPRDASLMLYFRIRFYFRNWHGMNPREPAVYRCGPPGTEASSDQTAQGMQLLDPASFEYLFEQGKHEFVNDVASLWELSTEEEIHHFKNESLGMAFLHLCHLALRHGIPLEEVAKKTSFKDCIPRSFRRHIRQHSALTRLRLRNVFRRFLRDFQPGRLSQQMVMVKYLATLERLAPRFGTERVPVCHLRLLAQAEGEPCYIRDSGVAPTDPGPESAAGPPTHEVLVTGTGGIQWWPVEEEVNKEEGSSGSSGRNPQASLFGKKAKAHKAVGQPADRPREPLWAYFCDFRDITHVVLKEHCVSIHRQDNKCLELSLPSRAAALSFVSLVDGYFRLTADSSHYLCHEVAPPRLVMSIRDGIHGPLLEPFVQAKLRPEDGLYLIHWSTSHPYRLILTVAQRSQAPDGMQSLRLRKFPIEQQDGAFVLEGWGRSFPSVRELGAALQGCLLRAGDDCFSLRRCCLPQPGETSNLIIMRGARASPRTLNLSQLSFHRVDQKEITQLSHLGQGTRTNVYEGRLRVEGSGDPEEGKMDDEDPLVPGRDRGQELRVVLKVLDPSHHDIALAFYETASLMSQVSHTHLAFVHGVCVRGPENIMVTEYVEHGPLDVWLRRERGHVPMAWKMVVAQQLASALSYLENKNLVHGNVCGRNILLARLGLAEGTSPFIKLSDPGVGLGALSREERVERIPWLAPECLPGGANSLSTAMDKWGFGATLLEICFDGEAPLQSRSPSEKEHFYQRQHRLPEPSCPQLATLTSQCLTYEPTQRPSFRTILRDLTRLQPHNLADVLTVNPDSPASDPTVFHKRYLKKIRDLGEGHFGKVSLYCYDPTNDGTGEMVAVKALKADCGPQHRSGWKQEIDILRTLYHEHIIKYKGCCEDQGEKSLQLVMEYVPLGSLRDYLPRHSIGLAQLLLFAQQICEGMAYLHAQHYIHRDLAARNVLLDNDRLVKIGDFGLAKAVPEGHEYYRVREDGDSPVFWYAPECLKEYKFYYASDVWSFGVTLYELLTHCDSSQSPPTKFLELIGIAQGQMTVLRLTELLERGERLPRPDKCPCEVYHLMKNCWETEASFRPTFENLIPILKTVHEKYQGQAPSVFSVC

| Structure (SMILES) | IC50 [1] [nM] | IC50 [2] [nM] | EC50 [3] [nM] | IC50 [4] [nM] | IC50 [5] [nM] | logD at 5 h [6] | Ratio IC50 [7] | microsomal CLint [8] [µL/min/mg] | GI50 [9] [nM] |
| --- | --- | --- | --- | --- | --- | --- | --- | --- | --- |
| Cc1cnc(Nc2cc(N3C[C@@H]4C[C@H]3CN4C)cnc2F)nc1N[C@H](C)C(C)C | 26 | > 30000 | 50 | 24700 | – | – | – | – | – |
| CC(=O)N1CCN(c2cc(Nc3ncc(C)c(Nc4cccc(CO)c4)n3)cc(S(C)(=O)=O)c2)CC1 | 10 | 347 | > 3000 | – | 24600 | 1.74 | – | – | – |
| COCCN1CCN(c2cc(Nc3ncc(C)c(Nc4cccc(CO)c4)n3)cc(S(C)(=O)=O)c2)CC1 | 12 | 1030 | 189 | – | > 30000 | 1.9 | – | – | – |
| Cc1cnc(Nc2cc(N3C[C@@H](C)N[C@@H](C)C3)cc(S(C)(=O)=O)c2)nc1Nc1cccc(CO)c1 | 5 | 996 | 325 | – | > 30000 | 1.24 | – | – | – |
| Cc1cnc(Nc2cc(N3C[C@@H]4C[C@H]3CN4C)cc(S(C)(=O)=O)c2)nc1Nc1cccc(CO)c1 | < 3 | 1180 | 92 | – | > 27900 | 0.82 | – | 7.32 | – |
| Cc1cnc(Nc2cccc(N3CCN(C)CC3)c2)nc1Nc1cccc(CO)c1 | 55 | 357 | – | – | 20300 | – | 6.5 | – | – |
| Cc1cnc(Nc2cc(N3C[C@@H]4C[C@H]3CN4C)cc(C(F)F)c2F)nc1Nc1cccc(CO)c1 | 55 | > 30000 | 26 | – | > 30000 | – | – | – | – |
| Cc1cnc(Nc2cc(N3CCN(CCO)CC3)cc(S(C)(=O)=O)c2)nc1Nc1cccc(CO)c1 | 6 | 817 | > 3000 | – | > 30000 | 1.29 | – | – | – |
| Cc1cnc(Nc2cc(N3C[C@@H]4C[C@H]3CN4C)ccc2F)nc1Nc1cccc(CO)c1 | 117 | > 30000 | 101 | – | > 30000 | – | – | – | – |
| CN1CCN(c2cc(Nc3ncc(F)c(Nc4cccc(CO)c4)n3)cc(S(C)(=O)=O)c2)CC1 | 42 | 6410 | – | – | > 30000 | 1.84 | 150 | – | – |
| Cc1cnc(Nc2cc(N3CCN(C)CC3)cc(S(C)(=O)=O)c2)nc1Nc1cccc(CO)c1 | < 3 | 929 | 99 | – | > 30000 | 1.74 | > 309 | 59.5 | – |

The remaining lines, values ahead:

| IC50 [1] [nM] | IC50 [2] [nM] | EC50 [3] [nM] | IC50 [4] [nM] | IC50 [5] [nM] | logD at 5 h [6] | Ratio IC50 [7] | microsomal CLint [8] [µL/min/mg] | GI50 [9] [nM] | Structure (SMILES) |
| --- | --- | --- | --- | --- | --- | --- | --- | --- | --- |
| 13 | 417 | – | – | > 30000 | – | 32 | – | – | Cc1cnc(Nc2cc(N3CCOCC3)cc(S(C)(=O)=O)c2)nc1Nc1cccc(CO)c1 |
| 16 | 376 | 37 | – | 18100 | – | – | – | – | Cc1cnc(Nc2cc(C(F)F)cc(N3C[C@@H]4C[C@H]3CN4C)c2)nc1Nc1cccc(CO)c1 |
| 29 | > 30000 | 44 | > 30000 | > 30000 | – | – | – | > 10000 | CCC(CC)Nc1nc(Nc2cc(N3C[C@@H]4C[C@H]3CN4C)cnc2F)ncc1C |
| < 3 | 363 | – | – | 6540 | 2.43 | > 120 | – | – | CN1CCN(c2cc(Nc3ncc(Br)c(Nc4cccc(CO)c4)n3)cc(S(C)(=O)=O)c2)CC1 |
| 4 | < 3 | – | – | 371 | – | < 0.75 | – | – | Cc1cnc(Nc2cc(N3CCOCC3)cc(N3CCOCC3)c2)nc1Nc1cccc(CO)c1 |
| < 3 | 36 | – | – | 464 | – | > 10 | – | – | CN1CCN(c2cc(Nc3nccc(Nc4ccc(F)c(Cl)c4F)n3)cc(S(C)(=O)=O)c2)CC1 |
| 40 | > 30000 | 68 | – | > 30000 | – | – | – | 253 | Cc1cnc(Nc2cc(N3C[C@@H]4C[C@H]3CN4C)cnc2F)nc1Nc1cccc(CO)c1 |
| < 3 | 951 | 496 | – | > 30000 | 1.09 | – | – | – | Cc1cnc(Nc2cc(N3CCNCC3)cc(S(C)(=O)=O)c2)nc1Nc1cccc(CO)c1 |
| 3 to 100 | 13900 | – | – | > 30000 | 1.75 | 140 | – | – | CN1CCN(c2cc(Nc3nccc(Nc4cccc(CO)c4)n3)cc(S(C)(=O)=O)c2)CC1 |
| < 3 | 722 | – | – | 12600 | 2.16 | > 240 | – | – | CN1CCN(c2cc(Nc3ncc(Cl)c(Nc4cccc(CO)c4)n3)cc(S(C)(=O)=O)c2)CC1 |

Source: ChEMBL document CHEMBL4138312 (J Med Chem, 2018)
